In ChEMBL document CHEMBL1138555, “N-acylated and N,N'-diacylated imidazolidine-2-thione derivatives and N,N'-diacylated tetrahydropyrimidine-2(1H)-thione analogues: synthesis and antiproliferative activity” (Eur J Med Chem, 2009):

Tests used:
EKVX = experiment: Growth inhibition of human EKVX cells after 48 hrs by sulforhodamine B assay; type: functional
Procedure, shortened: (§1)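 NCI screen panel. Five 10-fold concentrations from 10^-4 to 10^-8 M. Exposure for the last 48 h of a 72 h incubation. Growth estimated by sulforhodamine B protein assay. GI50 is the concentration giving 50% growth inhibition. Where that level was not reached or was exceeded, the value is given as above or below the highest or lowest concentration tested.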

OVCAR-8 = experiment: Growth inhibition of human OVCAR8 cells after 48 hrs by sulforhodamine B assay; type: functional; conditions: OVCAR-8, 48 h; procedure, shortened: as §1
SK-OV-3 = experiment: Growth inhibition of human SKOV3 cells after 48 hrs by sulforhodamine B assay; type: functional; conditions: SK-OV-3, 48 h; procedure, shortened: as §1
DU-145 = experiment: Growth inhibition of human DU145 cells after 48 hrs by sulforhodamine B assay; type: functional; conditions: DU-145, 48 h; procedure, shortened: as §1
MDA-MB-435 = experiment: Growth inhibition of human MDA-MB-435 cells after 48 hrs by sulforhodamine B assay; type: functional; conditions: MDA-MB-435, 48 h; procedure, shortened: as §1
T47D = experiment: Growth inhibition of human T47D cells after 48 hrs by sulforhodamine B assay; type: functional
Procedure, shortened: (§2)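 NCI in vitro panel screen. Compounds tested at five 10-fold dilutions, 10^-4 to 10^-8 M. Cells in 96-well plates were exposed for the last 48 h of a 72 h incubation. Viability/growth was read by sulforhodamine B protein assay. GI50 is the concentration giving 50% growth inhibition. Values beyond the tested range are reported as greater or less than the maximum or minimum concentration.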

MOLT-4 = experiment: Growth inhibition of human MOLT4 cells after 48 hrs by sulforhodamine B assay; type: functional; conditions: MOLT-4, 48 h; procedure, shortened: as §1
SK-MEL-2 = experiment: Growth inhibition of human SK-MEL-2 cells after 48 hrs by sulforhodamine B assay; type: functional; conditions: SK-MEL-2, 48 h; procedure, shortened: as §1
HT-29 = experiment: Growth inhibition of human HT-29 cells after 48 hrs by sulforhodamine B assay; type: functional; conditions: HT-29, 48 h; procedure, shortened: as §1
SR = experiment: Growth inhibition of human SR cells after 48 hrs by sulforhodamine B assay; type: functional; procedure, shortened: as §2
SK-MEL-5 = experiment: Growth inhibition of human SK-MEL-5 cells after 48 hrs by sulforhodamine B assay; type: functional; conditions: SK-MEL-5, 48 h; procedure, shortened: as §1
COLO 205 = experiment: Growth inhibition of human COLO205 cells after 48 hrs by sulforhodamine B assay; type: functional; conditions: COLO 205, 48 h; procedure, shortened: as §1
HOP-92 = experiment: Growth inhibition of human HOP92 cells after 48 hrs by sulforhodamine B assay; type: functional; conditions: HOP-92, 48 h; procedure, shortened: as §1
[1] = Growth inhibition of human […] cells after 48 hrs by sulforhodamine B assay; type: functional; procedure, shortened: as §1
NCI-H322M = experiment: Growth inhibition of human NCI-H322M cells after 48 hrs by sulforhodamine B assay; type: functional; procedure, shortened: as §1
UO-31 = experiment: Growth inhibition of human UO31 cells after 48 hrs by sulforhodamine B assay; type: functional; conditions: UO-31, 48 h; procedure, shortened: as §2
RXF 393 = experiment: Growth inhibition of human RXF393 cells after 48 hrs by sulforhodamine B assay; type: functional; conditions: RXF 393, 48 h; procedure, shortened: as §1
HCT-15 = experiment: Growth inhibition of human HCT15 cells after 48 hrs by sulforhodamine B assay; type: functional; conditions: HCT-15, 48 h; procedure, shortened: as §1
Malme-3M = experiment: Growth inhibition of human MALME-3M cells after 48 hrs by sulforhodamine B assay; type: functional; procedure, shortened: as §1
MT4 = experiment: Antiproliferative activity against human MT4 cells assessed as reduction of growth by MTT assay; type: functional, cell-based
Procedure, shortened: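 MT-4 lymphoblastoid T cells (ATCC) in RPMI 1640 with 10% FCS, penicillin/streptomycin, checked for mycoplasma. 1 × 10⁴ mock-infected cells per well with serial dilutions from a 100 mM DMSO stock. Incubated 4 days at 37 °C, viable cells counted by MTT. IC50 versus untreated controls by linear regression. Mean of three separate experiments.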

PC-3 = experiment: Growth inhibition of human PC3 cells after 48 hrs by sulforhodamine B assay; type: functional; conditions: PC-3, 48 h; procedure, shortened: as §1
NCI-H23 = experiment: Growth inhibition of human NCI-H23 cells after 48 hrs by sulforhodamine B assay; type: functional; conditions: NCI-H23, 48 h; procedure, shortened: as §1
UACC-62 = experiment: Growth inhibition of human UACC62 cells after 48 hrs by sulforhodamine B assay; type: functional; conditions: UACC-62, 48 h; procedure, shortened: as §2
OVCAR-4 = experiment: Growth inhibition of human OVCAR4 cells after 48 hrs by sulforhodamine B assay; type: functional; conditions: OVCAR-4, 48 h; procedure, shortened: as §1
CCRF-CEM = experiment: Growth inhibition of human CCRF-CEM cells after 48 hrs by sulforhodamine B assay; type: functional; procedure, shortened: as §1
SNB-75 = experiment: Growth inhibition of human SNB75 cells after 48 hrs by sulforhodamine B assay; type: functional; conditions: SNB-75, 48 h; procedure, shortened: as §2
LOX IMVI = experiment: Growth inhibition of human LOXIMVI cells after 48 hrs by sulforhodamine B assay; type: functional; procedure, shortened: as §1
MCF7 = experiment: Growth inhibition of human MCF7 cells after 48 hrs by sulforhodamine B assay; type: functional; conditions: MCF7, 48 h; procedure, shortened: as §1
KM12 = experiment: Growth inhibition of human KM12 cells after 48 hrs by sulforhodamine B assay; type: functional; conditions: KM12, 48 h; procedure, shortened: as §1
SF-539 = experiment: Growth inhibition of human SF539 cells after 48 hrs by sulforhodamine B assay; type: functional; conditions: SF-539, 48 h; procedure, shortened: as §1
BT-549 = experiment: Growth inhibition of human BT549 cells after 48 hrs by sulforhodamine B assay; type: functional; conditions: BT-549, 48 h; procedure, shortened: as §1
TK-10 = experiment: Growth inhibition of human TK10 cells after 48 hrs by sulforhodamine B assay; type: functional; conditions: TK-10, 48 h; procedure, shortened: as §2
IGROV-1 = experiment: Growth inhibition of human IGROV1 cells after 48 hrs by sulforhodamine B assay; type: functional; conditions: IGROV-1, 48 h; procedure, shortened: as §1
SNB-19 = experiment: Growth inhibition of human SNB19 cells after 48 hrs by sulforhodamine B assay; type: functional; conditions: SNB-19, 48 h; procedure, shortened: as §2
A549 = experiment: Growth inhibition of human A549 cells after 48 hrs by sulforhodamine B assay; type: functional; conditions: A549, 48 h; procedure, shortened: as §1
ACHN = experiment: Growth inhibition of human ACHN cells after 48 hrs by sulforhodamine B assay; type: functional; procedure, shortened: as §1
OVCAR-3 = experiment: Growth inhibition of human OVCAR-3 cells after 48 hrs by sulforhodamine B assay; type: functional; conditions: OVCAR-3, 48 h; procedure, shortened: as §1
SF-295 = experiment: Growth inhibition of human SF295 cells after 48 hrs by sulforhodamine B assay; type: functional; conditions: SF-295, 48 h; procedure, shortened: as §1
SF-268 = experiment: Growth inhibition of human SF268 cells after 48 hrs by sulforhodamine B assay; type: functional; conditions: SF-268, 48 h; procedure, shortened: as §1
K562 = experiment: Growth inhibition of human K562 cells after 48 hrs by sulforhodamine B assay; type: functional; conditions: K562, 48 h; procedure, shortened: as §1
CAKI-1 = experiment: Growth inhibition of human Caki1 cells after 48 hrs by sulforhodamine B assay; type: functional; conditions: CAKI-1, 48 h; procedure, shortened: as §1
NCI-H460 = experiment: Growth inhibition of human NCI-H460 cells after 48 hrs by sulforhodamine B assay; type: functional; conditions: NCI-H460, 48 h; procedure, shortened: as §1
SW-620 = experiment: Growth inhibition of human SW620 cells after 48 hrs by sulforhodamine B assay; type: functional; conditions: SW-620, 48 h; procedure, shortened: as §2
SN12C = experiment: Growth inhibition of human SN12C cells after 48 hrs by sulforhodamine B assay; type: functional; procedure, shortened: as §2
MDA-MB-231 = experiment: Growth inhibition of human MDA-MB-231 cells after 48 hrs by sulforhodamine B assay; type: functional; conditions: MDA-MB-231, 48 h; procedure, shortened: as §1
HL-60(TB) = experiment: Growth inhibition of human HL-60(TB) cells after 48 hrs by sulforhodamine B assay; type: functional; conditions: HL-60, 48 h
Procedure, shortened: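 NCI 60-cell-line screen protocol: cells exposed to compound at five 10-fold dilutions from 10^-4 to 10^-8 M for the last 48 h of a 72 h incubation. Sulforhodamine B protein assay estimated viability/growth. GI50 (50% growth inhibition) derived; where not reached or exceeded, reported as greater or less than the highest or lowest concentration tested.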

SK-MEL-28 = experiment: Growth inhibition of human SK-MEL-28 cells after 48 hrs by sulforhodamine B assay; type: functional; conditions: SK-MEL-28, 48 h; procedure, shortened: as §1
U-251 = experiment: Growth inhibition of human U251 cells after 48 hrs by sulforhodamine B assay; type: functional; conditions: U-251, 48 h; procedure, shortened: as §2

With N#CC(C#N)=CN1CCN(C(=O)c2ccco2)C1=S the GI50 (EKVX) was 11.9 µM, the GI50 (OVCAR-8) was 14.6 µM and the GI50 (SK-OV-3) was 33.1 µM. For the same compound, the GI50 (DU-145) was 5.5 µM, the GI50 (MDA-MB-435) was 5.3 µM and the GI50 (T47D) was 21.2 µM. For the same compound, the GI50 (MOLT-4) was 5.2 µM, the GI50 (SK-MEL-2) was 4.3 µM and the GI50 (HT-29) was 27.7 µM. The GI50 (SR) was 2000 nM, the GI50 (SK-MEL-5) was 2900 nM and the GI50 (COLO 205) was 16.5 µM. The GI50 (HOP-92) was 22.4 µM, the GI50 [1] was 4.5 µM and the GI50 (NCI-H322M) was 15.5 µM. The GI50 (UO-31) was 10.5 µM, the GI50 (RXF 393) was 2600 nM and the GI50 (HCT-15) was 5.2 µM. For the same compound, the GI50 (Malme-3M) was 47.8 µM, the IC50 (MT4) was 4.4 µM and the GI50 (PC-3) was 17.2 µM. It also gave a GI50 (NCI-H23) of 5.8 µM, a GI50 (UACC-62) of 8.8 µM and a GI50 (OVCAR-4) of 20.1 µM. For the same compound, the GI50 (CCRF-CEM) was 79.7 µM, the GI50 (SNB-75) was 40.6 µM and the GI50 (LOX IMVI) was 3.3 µM. For the same compound, the GI50 (MCF7) was 3.5 µM, the GI50 (KM12) was 4.1 µM and the GI50 (SF-539) was 2500 nM. It also gave a GI50 (BT-549) of 6.9 µM, a GI50 (TK-10) of 4.6 µM and a GI50 (IGROV-1) of 6.6 µM. For the same compound, the GI50 (SNB-19) was 38.7 µM, the GI50 (A549) was 13.5 µM and the GI50 (ACHN) was 9.4 µM. For the same compound, the GI50 (OVCAR-3) was 11.2 µM, the GI50 (SF-295) was 31.3 µM and the GI50 (SF-268) was 31.4 µM. For the same compound, the GI50 (K562) was 6.6 µM, the GI50 (CAKI-1) was 4.8 µM and the GI50 (NCI-H460) was 3.3 µM. For the same compound, the GI50 (SW-620) was 5.6 µM, the GI50 (SN12C) was 3.1 µM and the GI50 (MDA-MB-231) was 2900 nM. For the same compound, the GI50 (HL-60(TB)) was 19.8 µM, the GI50 (SK-MEL-28) was 12.5 µM and the GI50 (U-251) was 6.6 µM.
